Screens as filed in PubChem BioAssay.
PPC-1+TRAIL kill: kills PPC-1 cancer cells in the presence of TRAIL; 220,000 tested, 0.41% active; cell killing (% activity), % at 4 µM or 5 µM; AID 1443; PPC-1 cells + TRAIL, ATPLite viability luminescence;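 active = cell killing above 50% in the first pass at 4 µM, then a duplicate retest at 5 µM averaging 50% or more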;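 note: plate controls were cells with TRAIL plus DMSO for no effect and medium-only wells lacking cells for full effect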
FLuc inhib CS: inhibits firefly luciferase, flagging false hits in luciferase inhibition screens | ATPLite firefly luciferase biochemical luminescence, 10 min | inhibition, % at 10 µM | 200,000 tested, 1.5% active;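 active = inhibition above about 50% when tested at 10 µM, limit read from the data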
Target sequence (P08659 whole entry, looked up): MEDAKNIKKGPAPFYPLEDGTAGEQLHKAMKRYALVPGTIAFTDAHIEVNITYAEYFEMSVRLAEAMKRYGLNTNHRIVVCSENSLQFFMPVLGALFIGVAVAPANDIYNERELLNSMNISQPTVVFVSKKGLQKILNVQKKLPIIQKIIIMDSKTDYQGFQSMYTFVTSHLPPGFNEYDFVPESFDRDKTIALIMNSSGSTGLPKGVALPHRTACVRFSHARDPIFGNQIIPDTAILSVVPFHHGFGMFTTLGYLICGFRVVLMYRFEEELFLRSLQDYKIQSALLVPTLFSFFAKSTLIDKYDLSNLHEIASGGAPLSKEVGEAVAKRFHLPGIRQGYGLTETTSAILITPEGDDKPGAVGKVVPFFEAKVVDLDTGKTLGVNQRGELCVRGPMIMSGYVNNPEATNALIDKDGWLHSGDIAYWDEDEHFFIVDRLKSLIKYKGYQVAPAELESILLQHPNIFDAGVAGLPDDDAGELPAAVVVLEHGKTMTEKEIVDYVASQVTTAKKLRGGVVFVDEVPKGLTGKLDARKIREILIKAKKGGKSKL
TRAIL sens C8: caspase-8 TRAIL sensitization; NB7+C8 cells + TRAIL, ATPlite viability luminescence; inhibition (viability loss, TRAIL sensitization), % at 10 µM; 360,000 tested, 1% active;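 active = compounds causing at least 50% loss of cell viability in the single-dose screen, relative to plate controls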
HSP90 inh: inhibitors of HSP90 luciferase refolding in rabbit reticulocyte lysate | luciferase refolding luminescence, 3 h | inhibition, % at 5.6 µM | 290,000 tested, 0.91% active;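 active = inhibition above the screen-wide mean plus 3 SD, computed separately per campaign, cut at about 16% in these data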;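 note: 0% = DMSO wells and 100% = 60 µM geldanamycin wells; inhibitors lower the luminescence because luciferase stays unfolded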
FLuc act counter: affects firefly luciferase, flagging false hits in luciferase stimulation screens. P08659. ATPlite luciferase biochemical, luminescence, 10 min; 0 = ATP-free wells, 1 = DMSO control. activation factor at 10 µM. 200,000 tested, under 10 active. AID 1027;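 active = luciferase activation factor, scaled between plate controls, of at least 2 with compound at 10 µM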
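Assay system: Luciferase/luciferin reagent mix; Medium: PBS as buffer for the ATP substrate; Dosing: test compounds dosed from 2 mM stocks in 100% DMSO; Times: 10 min, room temperature; Signal: luminescence from luciferase reaction; Read-out: luciferase activation; Controls: No-ATP low control, compound-free enzyme-plus-ATP high control.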
* hit, by the source's call. Sampled rows, rich in hits. Any-hit rate of the full collection: about 2%.

What do the screens show for `COC(=O)N(C)C[C@H]1OCc2cn(nn2)CCCC(=O)N([C@@H](C)CO)C[C@@H]1C`?
TRAIL sens C8: 23

How did COc1ccc(Nc2cccc3ccccc23)cc1 do in these assays?
TRAIL sens C8: 56*

What do the screens show for `Nc1nc(-c2cccnc2)nc2sc3c(c12)CCCC3`?
PPC-1+TRAIL kill: 49; FLuc inhib CS: 85*; TRAIL sens C8: 60*; HSP90 inh: -1; FLuc act counter: 0.2

Results for COc1ccc(C(=O)Nn2c(C)nc3ccccc3c2=O)cc1 ?
TRAIL sens C8: -5; HSP90 inh: 7

What do the screens show for `CN(C)c1ccc(Sc2ccc3nc(N)nc(N)c3c2)cc1`?
TRAIL sens C8: 71*

What do the screens show for `COc1ccc(/C=C2\CCC(C3CCCC3)C2=O)cc1` (stereo not drawn)?
TRAIL sens C8: -1; HSP90 inh: -4

How did CSc1nc(C)cc(OCC(=O)N/N=C/c2ccccc2O)n1 do in these assays?
PPC-1+TRAIL kill: 1; FLuc inhib CS: -2; TRAIL sens C8: 7; HSP90 inh: 5; FLuc act counter: 1

Results for Cc1ccn(CCC(=O)Nc2ccc(-c3ccno3)cc2)n1 ?
TRAIL sens C8: -7; HSP90 inh: -2

What do the screens show for `Cc1ccc(C(=O)N/N=C2\CCc3ccccc32)c(C)c1`?
PPC-1+TRAIL kill: 24; FLuc inhib CS: 62*; TRAIL sens C8: 48; HSP90 inh: 4; FLuc act counter: 0.4

Results for CCc1nnc(NC(=O)c2nc(S(=O)(=O)Cc3ccc(C)cc3)ncc2Cl)s1 ?
TRAIL sens C8: 95*; HSP90 inh: 5

What do the screens show for `Cc1noc(C)c1C(=O)Nc1nc2ccc(S(C)(=O)=O)cc2s1`?
TRAIL sens C8: 54*; HSP90 inh: 2

How did COc1ccc2cc(-c3cc(C(=O)OCC(=O)Nc4c(C)n(C)n(-c5ccccc5)c4=O)c4ccccc4n3)ccc2c1 do in these assays?
PPC-1+TRAIL kill: 92*; FLuc inhib CS: 94*; TRAIL sens C8: 97*; HSP90 inh: 3; FLuc act counter: 0.1

Results for Cc1ccc(/C=N/c2sc3c(c2C#N)CCC3)o1 ?
PPC-1+TRAIL kill: 28; FLuc inhib CS: 74*; TRAIL sens C8: 2; HSP90 inh: 2; FLuc act counter: 0.3

How did Cc1c(/C(O)=C2\C(=O)C(=O)N(CCN(C)C)C2c2cccnc2)cnn1-c1ccccc1 (stereo not drawn) do in these assays?
PPC-1+TRAIL kill: 12; FLuc inhib CS: -2; TRAIL sens C8: 4; HSP90 inh: 3; FLuc act counter: 1

Results for COc1cc(/C=C(\C#N)C(=O)N2CCOCC2)ccc1OCc1ccccc1 ?
PPC-1+TRAIL kill: 10; FLuc inhib CS: -3; TRAIL sens C8: -13; HSP90 inh: 2; FLuc act counter: 1

Results for CCOC(=O)/C(=N\Nc1ccc(Br)cc1)N1CC(C)OC(C)C1 (stereo not drawn) ?
PPC-1+TRAIL kill: 1; TRAIL sens C8: 11; HSP90 inh: -6

What do the screens show for `Cc1c(O)ccc(/C=N/Nc2nc(-c3cccnc3)nc3ccccc23)c1O`?
PPC-1+TRAIL kill: 0; TRAIL sens C8: 40; HSP90 inh: -5

What do the screens show for `Cc1ccccc1/C=C1\CCCc2ccccc2C1=O`?
PPC-1+TRAIL kill: 30; FLuc inhib CS: 61*; TRAIL sens C8: 24; HSP90 inh: -5; FLuc act counter: 0.4

What do the screens show for `Cc1ccccc1CNC(=O)CCn1nc(C)c2c(C)n(-c3ccccc3)nc2c1=O`?
TRAIL sens C8: -5; HSP90 inh: 1

How did O=C(C[C@@H]1C=C[C@H](NS(=O)(=O)c2ccccc2F)[C@@H](CO)O1)NCCCN1CCOCC1 do in these assays?
TRAIL sens C8: 10

How did COc1ccccc1NC(=O)C(=O)c1cn(CC(=O)N2CCCC2)c2ccccc12 do in these assays?
TRAIL sens C8: 8; HSP90 inh: -6

Results for COc1ccc(NC(=O)NC(=O)c2ccccc2)cc1 ?
TRAIL sens C8: 1; HSP90 inh: -3

Results for CCn1c(SCC(=O)NNC(=O)c2ccc(C)cc2)nnc1C1CC1 ?
TRAIL sens C8: 2; HSP90 inh: 1

How did O=[N+]([O-])c1ccccc1C(=Nc1ccccc1)c1c(O)cc(O)cc1O do in these assays?
TRAIL sens C8: -2

How did CCCC[n+]1ccn(C2=C([O-])c3ccccc3C(=O)/C2=N\S(=O)(=O)c2ccc(Br)cc2)c1 do in these assays?
PPC-1+TRAIL kill: 25; FLuc inhib CS: 2; TRAIL sens C8: 56*; HSP90 inh: 1; FLuc act counter: 1

Results for Cc1cc2nc(-c3ccc(SCC(=O)NC(C)C)nc3)[nH]c2cc1C ?
PPC-1+TRAIL kill: 30; FLuc inhib CS: 51*; HSP90 inh: -1; FLuc act counter: 0.5

How did CCc1ccc(CNC(=O)Cc2ccc(NC(=O)C3=C(C)OCCS3)cc2)cc1 do in these assays?
TRAIL sens C8: 53*; HSP90 inh: 1

Results for CC(=O)c1ccc(N=Nc2c(C)[nH][nH]c2=O)cc1 ?
TRAIL sens C8: -7

Results for COc1ccc2c(c1OC)C(=O)N1c3ccccc3COC21 (stereo not drawn) ?
PPC-1+TRAIL kill: 25; FLuc inhib CS: 72*; TRAIL sens C8: 47; HSP90 inh: 3; FLuc act counter: 0.3

Results for COc1ccc(-c2cc(C(=O)c3c(N)n(C)c(=O)n(C)c3=O)c3ccccc3n2)cc1 ?
PPC-1+TRAIL kill: 77*; TRAIL sens C8: 81*; HSP90 inh: 5

What do the screens show for `N#Cc1c(N)n(CCNC(=O)c2ccc(Cl)cc2)c2nc3ccccc3nc12`?
PPC-1+TRAIL kill: 2; FLuc inhib CS: -2; TRAIL sens C8: -5; HSP90 inh: 4; FLuc act counter: 1

Results for O=C(c1ccccc1)c1nnc(-c2ccccc2F)o1 ?
PPC-1+TRAIL kill: 3; FLuc inhib CS: 78*; TRAIL sens C8: -6; HSP90 inh: -2; FLuc act counter: 0.2

How did O=C(c1ccc(Br)o1)N1CCc2ccccc21 do in these assays?
PPC-1+TRAIL kill: 30; FLuc inhib CS: 54*; HSP90 inh: -2; FLuc act counter: 0.5

How did COc1ccc(/C=C2\CCc3ccccc3C2=O)cc1OC do in these assays?
PPC-1+TRAIL kill: 4; FLuc inhib CS: 14; TRAIL sens C8: 8; HSP90 inh: -22; FLuc act counter: 0.9

What do the screens show for `CC(C)Cc1ccc(C(C)CC2=CCC(CN(C)C)C2=O)cc1` (stereo not drawn)?
TRAIL sens C8: 91*

What do the screens show for `COC(=O)c1ccc(-c2ccc(/C=N/N3C(=O)C4C5C=CC(C6CC56)C4C3=O)o2)cc1` (stereo not drawn)?
PPC-1+TRAIL kill: 55*; FLuc inhib CS: -3; TRAIL sens C8: 11; HSP90 inh: 4; FLuc act counter: 1

Results for CCCCN(C(=O)NC(=O)Nc1nc2ccc(OC)cc2s1)S(C)(=O)=O ?
PPC-1+TRAIL kill: 50; FLuc inhib CS: 50*; TRAIL sens C8: 17; HSP90 inh: 4; FLuc act counter: 0.5

Results for Cc1ccc(N(C)S(=O)(=O)c2cccc(C(=O)NNC(=O)c3ccncc3)c2)cc1 ?
TRAIL sens C8: 14
